PLC-beta3 inh – blocks human PLC-beta3 enzyme activity; Purified PLC-beta3, fluorogenic substrate, fluorescence; Q01970; 370,000 compounds, 0.18% hits; AID 720704; inhibition, % at 12.2 µM; in the data active = inhibition above about 11%
PLCg1 inh – blocks human PLC-gamma1 enzyme activity. P19174. purified PLC-gamma1, fluorogenic substrate, fluorescence. inhibition, % at 12.2 µM. 370,000 compounds, 0.84% hits
Target sequence (P19174 whole entry, looked up): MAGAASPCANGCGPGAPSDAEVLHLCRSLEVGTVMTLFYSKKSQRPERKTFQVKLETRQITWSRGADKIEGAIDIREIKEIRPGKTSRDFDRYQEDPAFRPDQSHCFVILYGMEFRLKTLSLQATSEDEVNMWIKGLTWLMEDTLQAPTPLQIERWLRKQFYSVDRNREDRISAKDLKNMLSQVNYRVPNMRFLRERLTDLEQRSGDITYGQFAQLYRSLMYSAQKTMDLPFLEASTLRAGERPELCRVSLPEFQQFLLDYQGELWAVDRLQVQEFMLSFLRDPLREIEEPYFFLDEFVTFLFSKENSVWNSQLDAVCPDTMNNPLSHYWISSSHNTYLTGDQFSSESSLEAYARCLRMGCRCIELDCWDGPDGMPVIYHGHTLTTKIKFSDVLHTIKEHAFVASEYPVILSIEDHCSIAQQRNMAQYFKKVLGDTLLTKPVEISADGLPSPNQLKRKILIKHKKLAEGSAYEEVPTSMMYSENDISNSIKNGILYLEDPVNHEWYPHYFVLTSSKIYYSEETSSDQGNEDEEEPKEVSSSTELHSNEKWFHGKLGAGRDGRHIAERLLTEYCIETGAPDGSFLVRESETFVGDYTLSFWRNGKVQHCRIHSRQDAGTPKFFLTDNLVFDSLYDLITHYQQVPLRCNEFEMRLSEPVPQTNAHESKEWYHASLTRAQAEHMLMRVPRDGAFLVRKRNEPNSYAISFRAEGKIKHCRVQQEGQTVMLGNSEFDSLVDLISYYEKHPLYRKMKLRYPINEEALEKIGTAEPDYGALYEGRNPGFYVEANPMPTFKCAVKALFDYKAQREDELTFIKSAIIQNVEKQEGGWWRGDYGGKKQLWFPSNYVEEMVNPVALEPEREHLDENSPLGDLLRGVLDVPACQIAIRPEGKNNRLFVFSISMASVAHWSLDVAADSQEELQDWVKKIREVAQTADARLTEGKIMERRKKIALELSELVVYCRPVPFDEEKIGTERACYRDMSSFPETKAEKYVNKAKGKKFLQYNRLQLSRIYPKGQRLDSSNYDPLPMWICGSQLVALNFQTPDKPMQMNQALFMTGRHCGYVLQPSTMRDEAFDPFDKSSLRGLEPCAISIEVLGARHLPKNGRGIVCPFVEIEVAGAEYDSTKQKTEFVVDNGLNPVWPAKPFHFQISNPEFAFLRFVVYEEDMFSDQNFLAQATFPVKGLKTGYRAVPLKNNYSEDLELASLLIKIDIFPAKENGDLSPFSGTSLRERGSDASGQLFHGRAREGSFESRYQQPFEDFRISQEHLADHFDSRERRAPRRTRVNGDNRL
IMP-1 inh – blocks Pseudomonas aeruginosa IMP-1 metallo-beta-lactamase; purified IMP-1, nitrocefin hydrolysis, epi-absorbance fluorescence; inhibition, % at 5.6 µM; 290,000 compounds, 0.45% hits; AID 1556;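 active = inhibition above the mean plus 3 SD of all compounds in the same screening run, cut at about 4.5% in these data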
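system = purified recombinant IMP-1 beta-lactamase | amount = 0.2 nM IMP-1, as dispensed | medium = HEPES buffer pH 7.1 with ZnSO4 and Brij 35 | times = 25 °C, 15 min preincubation, 25 min reaction | detection = plate fluorescence quenching by hydrolysis product, ex 480/em 530 nm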
VIM-2 inhibitor – inhibitors of Pseudomonas aeruginosa VIM-2 metallo-beta-lactamase; inhibition, % at 5.6 µM; AID 1527; purified VIM-2, nitrocefin hydrolysis, epi-absorbance fluorescence; 290,000 compounds, 0.89% hits;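 active = inhibition above the mean of all tested compounds plus 3 SD, cutoff set per screening run, cut at about 7.5% in these data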;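 note: red hydrolysis product quenches plate fluorescence so inhibitors raise well fluorescence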
PvdQ acylase – blocks Pseudomonas aeruginosa PvdQ acylase activity; inhibition, % at 10 µM; purified PvdQ acylase, fluorescence plate reader; 340,000 compounds, 0.063% hits; in the data active = inhibition above about 30%, passing the limit was not always enough
PLCg1 ctr – inhibits human PLC-gamma1 in PLC-beta3 counter-screen | shares compounds with PLCg1 inh | purified PLC-gamma1, fluorogenic substrate, fluorescence | inhibition, % at 12.3 µM | 3,300 compounds, 3.1% hits | AID 743258
PLCb3 confirm – confirmation of human PLC-beta3 inhibitors. shares compounds with PLCg1 inh. purified PLC-beta3, fluorogenic substrate fluorescence. inhibition, % at 12.3 µM. 3,300 compounds, 1% hits; in the data active = inhibition above about 11%
Large screens that a line does not name were inactive (follow-up assays come after a bar, where shown). In the library only some 2% were active in any assay of this set; here they are far more common. Cut-off read from the data, not from the text of the source, unless noted: active = inhibition above about 9.5%; inactive = the rest.

COC(=O)[C@]12C[C@H](CC(=O)NCc3ccc(C)o3)C(=O)N(Cc3ccco3)C1=C[C@H](C(C)(C)C)O[C@@H]2C	none (no result: IMP-1 inh, VIM-2 inhibitor, PvdQ acylase)
CC1(Cc2ccccc2OC(F)(F)F)C(=O)Nc2ccc(-c3ccsc3)cc21 (stereo unspecified)	PLCg1 inh 11 (no result: IMP-1 inh, VIM-2 inhibitor, PvdQ acylase) | PLCg1 ctr inactive | PLCb3 confirm inactive
COC(=O)[C@]12CCCCC=C1N(Cc1ccc(OC)cc1)C(=O)[C@@H]2CC(=O)NCc1ccc(OC)c(OC)c1	none (no result: IMP-1 inh, VIM-2 inhibitor, PvdQ acylase)
O=C(CCc1n[nH]c(=O)[nH]c1=O)N1CCOCC1	PLC-beta3 inh 11 | PLCg1 ctr inactive | PLCb3 confirm inactive
O=S(=O)(O)c1cc(Cl)cc(N=Nc2ccc(O)cc2O)c1O	PLCg1 inh 13 (no result: IMP-1 inh, VIM-2 inhibitor) | PLCg1 ctr inactive | PLCb3 confirm inactive
CCN(CC)C(=O)c1cc2c(=O)oc3ccccc3c2s1	PLCg1 inh 11 | PLCg1 ctr inactive | PLCb3 confirm inactive
O=C(CSc1nnc(NC(=O)c2ccccc2F)s1)Nc1ccccc1F	none
CCc1nnc(NC(=O)CSc2ncnc3c2oc2ccccc23)s1	none
CCc1ccc(C2(C)SC(NC(C)=O)=NN2C(C)=O)cc1 (stereo unspecified)	PLCg1 inh 13 | PLCg1 ctr inactive | PLCb3 confirm inactive
O=C(N/C=N/O)C1=NOC(CNc2ncc(C(F)(F)F)cc2Cl)C1 (stereo unspecified)	PLCg1 inh 10 | PLCg1 ctr inactive | PLCb3 confirm inactive
CC(C)(C)c1cc(C(=O)CCN2CCOCC2)cc(C(C)(C)C)c1O	PLCg1 inh 13 | PLCg1 ctr inactive | PLCb3 confirm inactive
Cn1c(C(=O)NCCCN2CCN(c3ccc(F)cc3)CC2)cc2c(=O)n(C)c3ccccc3c21	none (no result: IMP-1 inh, VIM-2 inhibitor)
Cc1ccc(C(NC(=O)c2ccccc2)C(Cl)Cl)cc1 (stereo unspecified)	PLC-beta3 inh 11 | PLCg1 ctr inactive | PLCb3 confirm inactive
CC[C@H](C(=O)Nc1ccccc1N1CCCC1)c1ccccc1	none (no result: IMP-1 inh, VIM-2 inhibitor, PvdQ acylase)
CCOC(=O)c1cnc2ccc(Br)cc2c1NCCCN1CCOCC1	none
Cc1cccnc1NC(=O)c1ccc(S(=O)(=O)N2CCCCC2)cc1	PLCg1 inh 11 (no result: IMP-1 inh, VIM-2 inhibitor) | PLCg1 ctr inactive | PLCb3 confirm inactive
O=C(c1cc(O)c(O)c([N+](=O)[O-])c1)c1ccccc1F	PLCg1 inh 10.0 (no result: IMP-1 inh, VIM-2 inhibitor) | PLCg1 ctr inactive | PLCb3 confirm inactive
CC(C)C[C@H](NC(=O)c1ccc(OC2CCN(C(=O)C3CC3)CC2)cc1)C(N)=O	PLCg1 inh 9.7 | PLCg1 ctr inactive | PLCb3 confirm inactive
O=C(N/N=C/c1ccc(F)cc1)c1ccccc1	none
CC1CCCC(NC(=O)COc2ncnc3ccccc23)C1C (stereo unspecified)	none (no result: IMP-1 inh, VIM-2 inhibitor)
O=C(CN1CCc2ccccc2C1)Nc1ccc(F)cc1F	PLCg1 inh 10 | PLCg1 ctr inactive | PLCb3 confirm inactive
CC(C)(C)S(=O)(=O)/C(C#N)=C/c1cccn1S(=O)(=O)c1ccccc1	PLCg1 inh 16 (no result: IMP-1 inh, VIM-2 inhibitor, PvdQ acylase) | PLCg1 ctr inactive | PLCb3 confirm inactive
O=C(COC(=O)c1c(Cl)cccc1Cl)Nc1cc(Cl)ccc1Oc1ccccc1	PLCg1 inh 11 | PLCg1 ctr inactive | PLCb3 confirm inactive
O=C(c1nnsc1S(=O)(=O)c1ccc(Cl)cc1)N1CCOCC1	PLCg1 inh 17.5 | PLCg1 ctr inactive | PLCb3 confirm inactive
O=C(NCCc1ccc(Cl)cc1)C1CCN(S(=O)(=O)c2cccc3nonc23)CC1	none
Nn1cnnc1N/N=C/c1ccc(Cl)c([N+](=O)[O-])c1	PLCg1 inh 12 | PLCg1 ctr inactive | PLCb3 confirm inactive
Cc1ccc(/C=N/Nc2nncn2N)cc1	PLCg1 inh 11 | PLCg1 ctr inactive | PLCb3 confirm inactive
CC(C)c1[nH]nc2c1C1(CCN(Cc3ccccc3)CC1)C(C#N)=C(N)O2	none
Cc1ccccc1NC1=C/C(=N\S(=O)(=O)c2ccc(C(=O)O)cc2)c2ccccc2C1=O	PLCg1 inh 25 | PLCg1 ctr 20 | PLCb3 confirm inactive
COc1cc(OC)cc(C(=O)NC2CCN(Cc3nnnn3Cc3ccc(F)cc3)CC2)c1	none
C=CCNC(=O)N1CCCC(C(=O)c2cccc(OC(C)C)c2)C1 (stereo unspecified)	PLCg1 inh 11 | PLCg1 ctr inactive | PLCb3 confirm inactive
COc1ccc(OCC(=O)NCCC2=CCCCC2)c([N+](=O)[O-])c1	PLCg1 inh 10 | PLCg1 ctr inactive | PLCb3 confirm inactive
COc1ccc(S[C@]2(C(=O)N(C)C)CC(=O)N(S(=O)(=O)c3ccc(F)cc3)[C@@H]2c2ccc(OC)cc2)cc1	none (no result: IMP-1 inh, VIM-2 inhibitor, PvdQ acylase)
Cc1oc2ccc(OCc3cccc(Cl)c3)cc2c1C(=O)O	none
CN[C@H]1C[C@H]2c3[nH]c4c(-c5ccc6c(c5)OCO6)cccc4c3CCN2C[C@H]1[C@H](C)O	none (no result: IMP-1 inh, VIM-2 inhibitor, PvdQ acylase)
CC(=O)c1c(C)n(CC(=O)NCc2ccc3c(c2)OCO3)c2ccccc12	PLCg1 inh 11 | PLCg1 ctr inactive | PLCb3 confirm inactive
COc1ccccc1N1CC(C(=O)Nc2ccc(N3CCOCC3)cc2)CC1=O (stereo unspecified)	PLCg1 inh 11 (no result: IMP-1 inh, VIM-2 inhibitor) | PLCg1 ctr inactive | PLCb3 confirm inactive
O=C(CSc1ncnc2c1oc1ccccc12)Nc1nc2ccccc2s1	PLCg1 inh 9.6 | PLCg1 ctr inactive | PLCb3 confirm inactive
O=C(NCCc1ccccc1)C1CCN(S(=O)(=O)c2cccs2)CC1	PLCg1 inh 9.8 | PLCg1 ctr inactive | PLCb3 confirm inactive
CCn1cc(CN2CCC(n3nccc3NC(=O)CCOc3ccccc3)CC2)cn1	PLCg1 inh 13 | PLCg1 ctr inactive | PLCb3 confirm inactive
O=C(CCc1nnc(Cc2c[nH]c3ccccc23)o1)NC1CCCC1	PLCg1 inh 11.7 | PLCg1 ctr inactive | PLCb3 confirm inactive
O=C1c2ccccc2-c2cccnc21	none
CN1CC(=O)N(CC(=O)N2N=C(c3ccc(Cl)cc3)CC2c2ccco2)C1=O (stereo unspecified)	none
CC(C)CN1C(=O)C[C@@]2(C(=O)N(C)c3ccc(NS(=O)(=O)C4CCCCC4)cc32)C1c1ccccc1 (stereo partly specified)	none (no result: IMP-1 inh, VIM-2 inhibitor, PvdQ acylase)
O=C(O)c1ccc2c(c1Nc1ccccc1)C(=O)c1ccccc1C2=O	PLCg1 inh 10 | PLCg1 ctr inactive | PLCb3 confirm inactive

High-throughput results deposited in PubChem BioAssay by several laboratories.
